What was measured:
[1] = in vitro; conditions: PAMPA
[2] = target: T1, Amine oxidase [flavin-containing] B (Homo sapiens, UniProt P27338)
T1 sequence (P27338 whole entry): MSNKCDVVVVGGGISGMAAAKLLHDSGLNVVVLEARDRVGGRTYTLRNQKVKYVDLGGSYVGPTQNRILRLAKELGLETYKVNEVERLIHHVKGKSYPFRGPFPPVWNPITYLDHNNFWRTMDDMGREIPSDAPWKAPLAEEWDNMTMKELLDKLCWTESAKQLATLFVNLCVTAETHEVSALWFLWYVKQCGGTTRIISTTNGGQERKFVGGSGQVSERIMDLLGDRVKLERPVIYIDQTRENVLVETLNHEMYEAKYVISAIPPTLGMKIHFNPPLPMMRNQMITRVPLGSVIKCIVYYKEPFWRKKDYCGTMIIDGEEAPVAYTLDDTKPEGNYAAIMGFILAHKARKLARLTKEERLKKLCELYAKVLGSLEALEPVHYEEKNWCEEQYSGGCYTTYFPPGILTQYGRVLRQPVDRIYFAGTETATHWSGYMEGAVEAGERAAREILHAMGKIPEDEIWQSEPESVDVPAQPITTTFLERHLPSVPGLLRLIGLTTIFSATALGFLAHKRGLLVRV

[3] = target: Butyrylcholinesterase (Rattus norvegicus, UniProt Q9JKC1); assay: Inhibition of BuChE in rat serum using butyrylthiocholine iodide as substrate after 20 mins by Ellman's method
Sequence of Butyrylcholinesterase (Q9JKC1 whole entry): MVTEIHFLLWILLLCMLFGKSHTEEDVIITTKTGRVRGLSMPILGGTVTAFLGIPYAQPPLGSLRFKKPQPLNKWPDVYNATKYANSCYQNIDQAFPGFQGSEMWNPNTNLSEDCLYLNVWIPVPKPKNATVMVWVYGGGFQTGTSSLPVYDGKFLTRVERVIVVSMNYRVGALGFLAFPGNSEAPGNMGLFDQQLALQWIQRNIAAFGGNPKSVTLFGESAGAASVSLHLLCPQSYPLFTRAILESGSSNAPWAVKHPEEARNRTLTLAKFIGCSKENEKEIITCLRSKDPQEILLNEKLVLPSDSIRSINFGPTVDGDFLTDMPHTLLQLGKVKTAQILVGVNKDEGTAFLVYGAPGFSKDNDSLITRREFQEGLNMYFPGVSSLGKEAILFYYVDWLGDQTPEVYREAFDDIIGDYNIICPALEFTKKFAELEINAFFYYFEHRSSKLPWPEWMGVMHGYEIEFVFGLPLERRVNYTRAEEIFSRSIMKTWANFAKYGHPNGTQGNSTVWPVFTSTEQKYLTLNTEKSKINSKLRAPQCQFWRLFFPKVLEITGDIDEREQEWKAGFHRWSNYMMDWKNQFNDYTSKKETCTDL

[4] = target: Butyrylcholinesterase (Rattus norvegicus) (UniProt Q9JKC1); assay: Inhibition of BuChE in rat serum at 40 uM using butyrylthiocholine iodide as substrate after 20 mins by Ellman's method
Sequence of Butyrylcholinesterase (Rattus norvegicus) (Q9JKC1 as listed by the source): as the sequence (Q9JKC1 whole entry) above

[5] = target: T1, Amine oxidase [flavin-containing] B; assay: Inhibition of recombinant human MAOB at 50 uM using benzylamine as substrate preincubated for 15 mins followed by substrate addition measured after 15 mins by Amplex red reagent based fluorescence assay; conditions: 0.25 h
[6] = species: Rattus norvegicus; assay: Selectivity index, ratio of IC50 for BuChE in rat serum to IC50 for AChE in rat cortex homogenate; type: tissue-based
[7] = target: T2, Amine oxidase [flavin-containing] A (Homo sapiens, UniProt P21397); assay: Inhibition of recombinant human MAOA using p-tyramine as substrate preincubated for 15 mins followed by substrate addition measured after 15 mins by Amplex red reagent based fluorescence assay
T2 sequence (P21397 whole entry): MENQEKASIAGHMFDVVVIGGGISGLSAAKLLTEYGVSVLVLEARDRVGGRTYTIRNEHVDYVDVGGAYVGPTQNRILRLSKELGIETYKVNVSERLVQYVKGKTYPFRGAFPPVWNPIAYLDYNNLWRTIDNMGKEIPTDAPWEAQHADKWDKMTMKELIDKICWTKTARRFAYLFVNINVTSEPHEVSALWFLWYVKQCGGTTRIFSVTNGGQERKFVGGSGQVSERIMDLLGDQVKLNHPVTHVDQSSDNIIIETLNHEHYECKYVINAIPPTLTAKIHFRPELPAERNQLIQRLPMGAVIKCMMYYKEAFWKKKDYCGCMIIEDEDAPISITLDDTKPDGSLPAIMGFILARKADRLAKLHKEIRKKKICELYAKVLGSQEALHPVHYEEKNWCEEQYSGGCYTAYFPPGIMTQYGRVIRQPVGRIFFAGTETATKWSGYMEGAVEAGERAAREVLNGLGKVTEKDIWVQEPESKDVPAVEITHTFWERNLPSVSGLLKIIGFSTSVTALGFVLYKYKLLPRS

[8] = target: T2, Amine oxidase [flavin-containing] A; assay: Inhibition of recombinant human MAOA at 50 uM using p-tyramine as substrate preincubated for 15 mins followed by substrate addition measured after 15 mins by Amplex red reagent based fluorescence assay; conditions: 0.25 h
How it was run: (§1)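 Recombinant human MAO-A (12.5 µg/mL) or MAO-B (75 µg/mL) preincubated 15 min at 37 °C with compound (diluted from 10 mM DMSO stock in 50 mM KH2PO4, pH 7.4). Amplex Red working solution added: 2 mM p-tyramine (MAO-A) or benzylamine (MAO-B), 2 U/mL HRP. After 15 min at 37 °C, fluorescence read (ex 545/em 590), background from enzyme-free wells subtracted.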

[9] = target: T3, Acetylcholinesterase (Rattus norvegicus, UniProt P37136); assay: Inhibition of AChE in rat cortex homogenate using acetylthiocholine iodide as substrate after 20 mins by Ellman's method
T3 sequence (P37136 whole entry): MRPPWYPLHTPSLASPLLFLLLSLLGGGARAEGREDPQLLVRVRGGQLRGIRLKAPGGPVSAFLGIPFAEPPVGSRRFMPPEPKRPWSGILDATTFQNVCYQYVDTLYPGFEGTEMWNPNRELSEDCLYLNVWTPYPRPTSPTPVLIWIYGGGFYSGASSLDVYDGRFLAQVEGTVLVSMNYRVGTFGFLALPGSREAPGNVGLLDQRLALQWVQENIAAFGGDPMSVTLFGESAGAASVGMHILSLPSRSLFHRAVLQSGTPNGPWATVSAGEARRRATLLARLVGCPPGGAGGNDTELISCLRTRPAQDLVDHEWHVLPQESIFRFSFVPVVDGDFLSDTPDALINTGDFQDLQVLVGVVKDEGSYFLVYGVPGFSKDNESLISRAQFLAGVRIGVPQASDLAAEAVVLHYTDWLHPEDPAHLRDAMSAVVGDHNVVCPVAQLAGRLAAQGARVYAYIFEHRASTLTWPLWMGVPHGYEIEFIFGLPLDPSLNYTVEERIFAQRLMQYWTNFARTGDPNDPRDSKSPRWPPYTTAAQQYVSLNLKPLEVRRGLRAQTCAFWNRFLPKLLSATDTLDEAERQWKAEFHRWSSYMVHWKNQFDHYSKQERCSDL

[10] = Antioxidant activity assessed as trolox equivalent of AAPH radical scavenging activity preincubated for 10 mins followed by AAPH addition measured every 2 mins for 180 mins by ORAC-FL assay; type: functional
How it was run: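 Compound at 20 µM (diluted from 10 mM DMSO stock in 75 mM phosphate, pH 7.4) with fluorescein (0.117 µM diluted) for 10 min at 37 °C, then AAPH (40 mM solution) added. Fluorescence (ex 485/em 535) read every 2 min for 180 min. […] Triplicate wells, ≥3 runs.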

[11] = species: Homo sapiens; assay: Selectivity index, ratio of IC50 for recombinant human MAOA to IC50 for recombinant human MAOB
How it was run: as §1

Row | Compound | Papp at 12 h, 100 ug/ml [1] [×10⁻⁶ cm/s] | IC50 [2] [µM] | IC50 [3] [µM] | inhibition [4] [%] | inhibition at 50 µM [5] [%] | Ratio IC50 [6] | IC50 [7] [µM] | inhibition at 50 µM [8] [%] | IC50 [9] [nM] | Activity (umolequiv/umol) [10] | Ratio IC50 [11]
1 | C#CCNCCc1cn(-c2cc(NC(=S)NCC)ncn2)cn1 | 3.24 | > 50 | > 40 | 8.73 | 19.2 | > 175 | > 50 | 54.2 | 228 | 1.27 | –
2 | C#CCN(CC#N)CCc1cn(-c2cc(NC(=S)NCC)ncn2)cn1 | – | > 50 | > 40 | 3.02 | 24.9 | > 67 | > 50 | 13.9 | 597 | 0.556 | –
3 | C#CCN(CC)Cc1cn(-c2cc(NC(=S)NCC)ncn2)cn1 | – | > 50 | > 40 | 10.5 | 35.1 | > 83 | > 50 | 6.71 | 482 | 1.38 | –
4 | C#CCN(CC#C)Cc1cn(-c2cc(NC(=S)NCC)ncn2)cn1 | – | > 50 | > 40 | 4.97 | 42.1 | > 56 | > 50 | 15.5 | 718 | 0.585 | –
5 | C#CCN(C)CCc1cn(-c2cc(NC(=S)NCC)ncn2)cn1 | 3.33 | 12.4 | > 40 | 8.91 | – | > 102 | 9 | – | 392 | 1.24 | 0.724
6 | C#CCN(CC#N)Cc1cn(-c2cc(NC(=S)NCC)ncn2)cn1 | – | > 50 | > 40 | 5.48 | 15.3 | > 57 | > 50 | 2.01 | 707 | 0.494 | –
7 | C#CCN(CCC)Cc1cn(-c2cc(NC(=S)NCC)ncn2)cn1 | – | > 50 | > 40 | 7.75 | 24.3 | > 83 | > 50 | 1.76 | 485 | 0.448 | –
8 | C#CCN(CC)CCc1cn(-c2cc(NC(=S)NCC)ncn2)cn1 | – | > 50 | > 40 | 2.44 | 49.4 | > 30 | > 50 | 13 | 1340 | – | –
9 | C#CCN1CCN(Cc2cn(-c3cc(NC(=S)NCC)ncn3)cn2)CC1 | – | > 50 | > 40 | 7.3 | 13.3 | > 83 | > 50 | 9.22 | 482 | 1.03 | –
10 | C#CCN(C)CCCc1cn(-c2cc(NC(=S)NCC)ncn2)cn1 | – | 3.23 | > 40 | 6.7 | – | – | > 50 | 63.8 | 459 | 0.447 | –
11 | C#CCN(Cc1ccccc1)Cc1cn(-c2cc(NC(=S)NCC)ncn2)cn1 | – | > 50 | > 40 | 9.28 | 18.4 | > 68 | > 50 | 17.8 | 585 | – | –
12 | C#CCNCCCc1cn(-c2cc(NC(=S)NCC)ncn2)cn1 | 3.26 | > 50 | > 40 | 12.7 | 36.6 | > 105 | > 50 | 31.4 | 381 | 0.186 | –
13 | C#CCN(CCCC)Cc1cn(-c2cc(NC(=S)NCC)ncn2)cn1 | – | > 50 | > 40 | 13.4 | 20.1 | > 59 | > 50 | 2.43 | 675 | 0.238 | –
14 | C#CCN(Cc1cn(-c2cc(NC(=S)NCC)ncn2)cn1)C(C)=O | – | > 50 | > 40 | 5.15 | 1.17 | > 78 | > 50 | 4.83 | 515 | 1.17 | –

— ChEMBL document CHEMBL4138195, “Discovery of novel propargylamine-modified 4-aminoalkyl imidazole substituted pyrimidinylthiourea derivatives as multifunctional agents for the treatment of Alzheimer's disease” (Eur J Med Chem, 2018)
